Screens as filed in PubChem BioAssay.
A selection: hits, their analogues and other compounds. The true share with any hit is near 1.6%.
SUMO1 PPI mod: modulators of SUMO1 protein-protein interactions, primary screen, biochemical, uHTS. Small ubiquitin-related modifier 1 (Homo sapiens), P63165. SUMO1 binding to a labelled peptide, TR-FRET, 1 h. inhibition, % at 20 µM. 360,000 tested, 0.33% active. AID 602429, 2012; in the data active = inhibition above about 37%
Target sequence (P63165 whole entry, looked up): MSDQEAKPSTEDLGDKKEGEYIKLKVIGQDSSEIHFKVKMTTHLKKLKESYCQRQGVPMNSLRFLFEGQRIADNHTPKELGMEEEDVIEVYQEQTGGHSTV
STEP block: STEP phosphatase inhibitors, primary screen, biochemical, fluorescence intensity, uHTS | inhibition, % at 20 µM | recombinant STEP, OMFP fluorogenic substrate | Tyrosine-protein phosphatase non-receptor type 5 (Homo sapiens), P54829 | AID 588621, 2011 | 360,000 tested, 0.25% active;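 active = inhibition at 20 µM, scaled per plate between control wells, above about 37%, limit read from the data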;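 also: 0% = DMSO with enzyme and substrate and 100% = substrate only without enzyme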
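Assay system: isolated STEP enzyme. Buffer or medium: pH 6.0 Bis-Tris with DTT and Tween 20. Also added: fluorogenic phosphatase substrate OMFP at 25 µM final. Dosing: 20 µM, 1% DMSO. Timing: 20 min reaction, room temperature, in the dark. Measured by: fluorescence intensity, excitation 480 nm, emission 540 nm. Evaluation: normalized % inhibition.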
Scp1 inh: Scp-1 phosphatase inhibitors, primary screen, biochemical, colorimetric, uHTS; AID 493091, 2011; Recombinant Scp1, phosphopeptide, malachite green phosphate absorbance; inhibition, % at 20 µM; Carboxy-terminal domain RNA polymerase II polypeptide A small phosphatase 1 (Homo …; 340,000 tested, 0.88% active;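 active = inhibition above about 50% at 20 µM, limit read from the data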;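 also: plate controls were DMSO wells with enzyme for no effect and wells lacking enzyme for full effect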
Target sequence (Q9GZU7 76-261 limits assumed): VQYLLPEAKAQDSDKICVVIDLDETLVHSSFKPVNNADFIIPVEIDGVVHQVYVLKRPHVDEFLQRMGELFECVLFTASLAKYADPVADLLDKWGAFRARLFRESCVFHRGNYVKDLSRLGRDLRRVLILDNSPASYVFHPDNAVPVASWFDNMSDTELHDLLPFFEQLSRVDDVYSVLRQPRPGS
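Times: enzyme reaction 45 min at room temperature, colour 5 min, stabilisation 30 min. Material: SCP-1 catalytic fragment, aa 76-261. Medium: Acidic Tris acetate buffer with magnesium and detergent. Signal: colorimetric free-phosphate detection, absorbance 630 nm. Read-out basis: % inhibition of SCP-1 phosphate liberation. Reagent: Phosphorylated 17-residue peptide substrate.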
DNMT1 inh: human DNMT1 methyltransferase inhibitors, primary screen, biochemical, molecular beacon, fluorescence, HinP1I cleavage, uHTS | AID 588458, 2011 | 360,000 tested, 0.83% active | inhibition (reported as % activation of signal), % at 10 µM | DNA (cytosine-5)-methyltransferase 1 (Homo sapiens), P26358; in the data active = inhibition above about 50%
LMPTP inh: LMPTP phosphatase inhibitors, primary screen, biochemical, fluorescence intensity, uHTS; 360,000 tested, 0.22% active; inhibition, % at 20 µM; recombinant LMPTP-A, OMFP fluorogenic substrate; Low molecular weight phosphotyrosine protein phosphatase (Homo sapiens), P24666;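 active = compounds that cut the enzyme signal by at least half of the control window in the single-dose screen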;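 also: plate controls were DMSO wells with enzyme plus substrate for no effect and substrate without enzyme for full effect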
Target sequence (P24666 whole entry, looked up): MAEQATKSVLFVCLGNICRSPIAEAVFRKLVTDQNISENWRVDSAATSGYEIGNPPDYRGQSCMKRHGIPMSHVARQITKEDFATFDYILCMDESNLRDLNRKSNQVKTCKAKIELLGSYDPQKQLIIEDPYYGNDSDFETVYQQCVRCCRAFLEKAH
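Material: LMPTP-A; amount: 0.625 nM enzyme; doses: single 20 µM dose; times: reaction 50 min, room temperature, dark; technique: fluorescence intensity of OMFP turnover product; benchmarks: no-enzyme and uninhibited controls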
CFTR F508del cor: F508del CFTR correction, initial screen, CFBE line, single point; 350,000 tested, 0.36% active; CFBE cells, YFP halide quenching; stimulated with forskolin plus potentiator P3; % fluorescence drop versus neutral controls; activity (quench increase), % at 7.58 µM;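 active = mean added fluorescence quench of at least 8% versus neutral control, with both replicates also reaching 8%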;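 also: cells transiently co-express mutant CFTR-F508del with the halide-sensitive YFP; corrector assay measuring rescue of mutant channel to the surface after 24 h compound exposure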
* hit, by the source's call; · = no result shown.

SMILES	SUMO1 PPI mod	STEP block	Scp1 inh	DNMT1 inh	LMPTP inh	CFTR F508del cor
C[C@H]1CN([C@@H](C)CO)C(=O)c2cccc(NC(=O)Nc3ccc4c(c3)OCO4)c2O[C@@H]1CN(C)S(=O)(=O)c1cn(C)cn1	·	·	·	·	·	-4
Nc1ccc2nc(CCCCCCc3nc4ccc(N)cc4[nH]3)[nH]c2c1	0	3	14	-15	68*	-4
Cc1ccccc1Nc1cc2ccccc2c(=O)[nH]1	21	8	-7	84*	9	·
O=C1c2ccccc2C(=O)C12OC2c1cccc2ccccc12 (stereo unspecified)	39*	34	-1	58*	15	-2
COc1ccc2nc(NCCO)[nH]c2c1	4	-3	-5	-1	-2	·
COC(=O)C[C@H]1C[C@@H]2c3cc(NS(C)(=O)=O)ccc3O[C@@H]2[C@@H](CO)O1	·	·	·	·	·	-1
O=C(NCC[C@H]1CC[C@@H](NS(=O)(=O)Cc2ccccc2)[C@H](CO)O1)C1CCCC1	·	·	·	·	·	1
Cc1cc2cc(C)c(NCCNC(=O)c3cccs3)nc2cc1C	50*	-1	7	13	2	0
N#Cc1ccc(CSc2nnc(NC(=O)c3ccc(=O)[nH]c3)s2)cc1	5	1	-9	-1	3	1
O=C(NCc1ccccn1)c1ccc2c(=O)n3nc(Nc4ccccc4)sc3nc2c1	52*	-4	-3	32	0	-2
CCc1nc(C)cn1S(=O)(=O)c1ccc2c(c1)OCCO2	-3	-2	0	1	0	8.9*
O=C(c1ccccn1)N1C[C@@H]2[C@H](c3ccccc31)[C@H](CO)N2C(=O)c1ccccn1	·	·	·	·	·	6
COc1cc(OC)c2c(-c3cccc(-c4sccc4C(C)=O)c3)cc(=O)oc2c1	-7	0	-7	-1	3	9.7*
NC(=O)C1(N2CCCCC2)CCN(C(=S)Nc2ccccc2)CC1	5	18	-1	0	-1	·
CC(C)N1CCc2c(sc(NC(=O)c3ccc([N+](=O)[O-])o3)c2C(N)=O)C1	-56	3	·	0	3	15*
Cc1ccccc1/C=N/Nc1nc2ccccc2[nH]1	-6	1	-1	4	4	1
O=C(Cc1ccccc1)N1CC(=O)N2[C@H](C1)[C@H](c1ccc(C#CCc3ccccc3)cc1)[C@@H]2CO	·	·	·	·	·	-1
O=C(Cc1ccc(Br)cc1)NCc1ccccc1	5	0	-7	0	-2	20*
CC[C@]12c3[nH]c4cc(CCC(=O)N(C)C)ccc4c3CCN1C(=O)[C@@H](CC(=O)NCc1cccc(C(F)(F)F)c1)C[C@@H]2C(=O)N1CCN(C(=O)C2CC2)CC1	5	2	1	3	-2	0
CCOc1cc(-c2c(C)c(CC)nc(N)c2C#N)ccc1O	0	2	-1	-5	3	·
O=C(Nc1ccc(NC(=O)c2ccc(Cl)cc2Cl)cc1)c1ccc2c(c1)OCO2	0	2	-12	21	-2	3
O=C(C[C@@H]1C[C@@H]2c3cc(NS(=O)(=O)c4ccccc4)ccc3O[C@@H]2[C@H](CO)O1)N1CCCCC1	·	·	·	·	·	-1
O=[N+]([O-])c1ccc(Sc2nc3ccccc3o2)c([N+](=O)[O-])c1	-17	5	-6	52*	2	-2
O=C(O)c1cc(O)c2c(c1)[C@@H]([C@H]1c3cc(C(=O)O)cc(O)c3C(=O)c3c(O[C@@H]4O[C@H](CO)[C@@H](O)[C@H](O)[C@H]4O)cccc31)c1cccc(OC3O[C@H](CO)[C@@H](O)[C@H](O)[C@H]3O)c1C2=O (stereo partly specified)	119*	98*	92*	98*	92*	-2
C[C@@H]1CN([C@@H](C)CO)C(=O)c2cccc(NC(=O)C3CCCCC3)c2O[C@H]1CN(C)S(C)(=O)=O	·	·	·	·	·	1
SMILES	SUMO1 PPI mod	STEP block	Scp1 inh	DNMT1 inh	LMPTP inh	CFTR F508del cor
Cc1cc(OCC(=O)Nc2ccc(CN3CCCCC3)cc2)ccc1Cl	-1	0	-6	-2	1	1
CO[C@H]1CN(C)C(=O)c2ccc(NC(=O)c3ccccc3F)cc2OC[C@H](C)NC[C@H]1C	·	·	·	·	·	0
COc1ccc(S(=O)(=O)Nc2cc3c(cc2C(C)=O)OCO3)cc1	-4	0	-3	3	1	12*
O=C1c2ccccc2C(=O)c2c1cccc2N(CCO)CCO	-36	-2	-10	-3	2	13*
O=C(Nc1ccc(N2CCN(C(=O)c3ccco3)CC2)cc1)c1ccc([N+](=O)[O-])cc1Cl	-31	-2	-5	-2	2	3
COc1cc(OC)cc(C(=O)OCC(=O)NC(c2ccccc2)c2ccccc2)c1	0	2	-3	4	-1	8.2*
COc1ccc(Br)cc1C(=O)N/N=C/c1cccnc1	-5	-1	-6	4	-1	1
Oc1[nH]c2ccccc2c1N=Nc1ccccc1Cl	-3	-4	7	54*	-1	2
Cc1ccc(-c2ccc3c(c2)O[C@H](CN(C)C(=O)Nc2ccc(F)cc2)[C@@H](C)CN([C@@H](C)CO)S3(=O)=O)cc1	·	·	·	·	·	12*
Cc1cccc(C(=O)N(Cc2ccco2)c2c(N)n(Cc3ccccc3)c(=O)[nH]c2=O)c1	3	-3	-7	2	-1	28*
